RGS4 inh: human RGS4 inhibition | actives 0.45% (n = 310,000) | HEK293 M3R/RGS4 inducible, Fluo-4 calcium flux; active compounds read high; triggered by carbachol at its EC20 | P49798 | B-score at 10 µM;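 active = B-score, a plate-corrected calcium signal, over three deviations above library mean, with baseline fluorescence within five deviations of library mean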;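 also: RGS4 expression induced by doxycycline in cells with stable M3 receptor; B-score is computed from the integrated fluorescence ratio over baseline after carbachol; higher B-score means a larger calcium signal and so more RGS4 inhibition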
Target sequence (P49798 whole entry, looked up): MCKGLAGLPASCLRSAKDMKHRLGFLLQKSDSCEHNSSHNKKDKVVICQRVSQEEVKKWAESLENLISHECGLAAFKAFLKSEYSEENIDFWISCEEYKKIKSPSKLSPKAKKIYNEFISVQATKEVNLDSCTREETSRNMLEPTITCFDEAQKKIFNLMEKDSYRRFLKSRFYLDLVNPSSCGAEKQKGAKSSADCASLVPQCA
MrgX1 antagonist: human MrgX1 receptor antagonism, primary screen | actives 1.3% (n = 310,000) | Q96LB2 | MRGX1-HEK293 calcium flux, Fluo-4, BAM8-22 antagonism; active compounds read low | B-score at 10 µM | AID 588676;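 active = calcium-response B-score plate-corrected more than 3 library SD below zero, starting fluorescence within 5 deviations, no agonist response on first addition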;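 also: peak minus trough fluorescence over baseline after final BAM8-22 challenge near maximal dose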
Target sequence (Q96LB2 whole entry, looked up): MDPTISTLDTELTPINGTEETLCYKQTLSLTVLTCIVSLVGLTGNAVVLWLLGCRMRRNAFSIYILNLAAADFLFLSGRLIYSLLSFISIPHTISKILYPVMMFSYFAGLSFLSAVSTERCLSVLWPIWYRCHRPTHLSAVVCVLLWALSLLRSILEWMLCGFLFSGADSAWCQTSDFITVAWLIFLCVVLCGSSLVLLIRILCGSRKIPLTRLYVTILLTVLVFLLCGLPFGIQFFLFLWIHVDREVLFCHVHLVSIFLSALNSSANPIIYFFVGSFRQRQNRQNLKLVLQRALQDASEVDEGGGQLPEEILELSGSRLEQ
RGS4 act: potentiators or activators of RGS4 | HEK293 M3R/inducible RGS4, carbachol calcium flux Fluo4; active compounds read low | B-score at 10 µM | actives 0.92% (n = 310,000) | AID 463111;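 active = B-score of the integrated calcium signal more than 4 SD below the library mean, with starting fluorescence not abnormally high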;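 also: negative B-score means reduced calcium response which marks RGS4 activation or potentiation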
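Detection: kinetic calcium fluorescence imaging with Fluo4-AM dye, 2 µM / Material: HEK293 cells with stable M3R and inducible RGS4 / Schedule: recording 10 s baseline at 1 Hz, 100 s post-agonist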
MrgX1 PAM: human MrgX1 positive allosteric modulation, primary screen; B-score at 10 µM; Q96LB2; MrgX1-HEK293, Fluo-4 calcium flux, FDSS; active compounds read high; AID 588675; actives 0.63% (n = 310,000);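 active = plate-corrected calcium response at least 3 library SD above typical, normal starting fluorescence, not activating the receptor alone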;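 also: compound read alongside a low EC10 to EC30 dose of BAM8-22 agonist; peak minus trough fluorescence over baseline measured at the second addition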
MrgX1 agonist: agonists of human MrgX1 receptor; Q96LB2; MrgX1-HEK293 cells, Fluo-4 calcium fluorescence, agonist mode; active compounds read high; B-score at 10 µM; actives 0.44% (n = 310,000);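 active = calcium response B-score plate-corrected fluorescence ratio at least 3 library SD, with starting fluorescence B-score inside 5 SD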
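Material – MrgX1-expressing HEK293 cells · Input – 15,000 cells seeded per well · Dosing – compound as first of three additions · Times – overnight seeding, then 1 h dark dye loading · Measured by – kinetic Fluo-4 NW fluorescence of intracellular calcium · Read-out – B-scored fluorescence response ratio · Benchmarks – positive and negative control wells on each plate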
MrgX1 antag conf: reconfirmed antagonist of human MrgX1 receptor signaling; shares compounds with MrgX1 antagonist; MrgX1-HEK293, BAM8-22 calcium flux, Fluo-4; active compounds read low; remaining BAM8-22 calcium response % of control (active compounds read low), % at 10 µM; actives 19% (n = 2,300);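 active = remaining agonist calcium response no higher than 100% minus 3 SD of agonist-only control wells, with starting fluorescence near control levels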;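 also: agonist BAM8-22 given at a near maximal EC90 to ECmax level; peak minus minimum fluorescence divided by baseline after agonist addition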
HEK293 Ca flux: MrgX1 antagonist counter-screen hit in parental HEK293 cells; shares compounds with MrgX1 antagonist; Fluo-4 calcium fluorescence, FDSS; fluorescence ratio F(max-min)/F0 at 10 µM; actives 2% (n = 4,000); AID 624111;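 active = duplicate-averaged calcium fluorescence ratio at least three times the standard deviation of buffer wells, a nonspecific response in parental cells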
HEK293 Ca counter: counter-screen for MrgX1 allosteric activators: effect in parental HEK293 cells; fluorescence ratio F(max-min)/F0 at 10 µM; shares compounds with MrgX1 antagonist; actives 0.4% (n = 4,000); parental HEK293 calcium flux, Fluo-4 fluorescence ratio; active compounds read high;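 active = calcium fluorescence ratio, averaged over duplicates, at least 3 SD of the buffer-well ratio, meaning a nonspecific response in receptor-free cells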;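 also: untransfected parental HEK293 lacking MrgX1 used as counterscreen for MrgX1 allosteric activators; fluorescence change taken during the second addition on a kinetic imager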
HEK293 Ca cntr2: counter-screen for MrgX1 activators: effect in parental HEK293 cells; fluorescence ratio F(max-min)/F0 at 10 µM; shares compounds with MrgX1 antagonist; Fluo-4 calcium fluorescence (FDSS); active compounds read high; actives 8.7% (n = 4,000);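 active = calcium fluorescence ratio at least three times the spread of buffer wells, meaning a non-specific response in parental cells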
An asterisk follows results filed as active; i = inactive; nt = no result given. A selection: hits, their analogues and other compounds. The true share with any hit is near 3.5%.

SMILES	RGS4 inh	MrgX1 antagonist	RGS4 act	MrgX1 PAM	MrgX1 agonist	MrgX1 antag conf	HEK293 Ca flux	HEK293 Ca counter	HEK293 Ca cntr2
O=S(=O)(c1ccc(N2CCOCC2)cc1)N1CCOCC1	i	-4.9*	i	i	i	i	i	i	i
Cc1ccc(-n2cc(S(=O)(=O)c3ccc(C)cc3)[nH]c2=O)cc1	i	-4.8*	i	i	i	i	i	i	i
CC(C)N1CC23C=CC(O2)C(C(=O)OCc2ccccc2)C3C1=O (centres undefined)	i	-5*	i	i	i	i	i	i	i
O=C(NC(=S)NCC1CCCO1)c1ccco1 (centres undefined)	i	-25*	i	i	i	i	i	i	i
CC(NC(N)=O)C(=O)OCc1ccc(Cl)cc1Cl (centres undefined)	i	-8.2*	i	i	i	i	i	i	i
COc1ccc(-c2nc(NC(=O)C3=NN(c4cccc(C)c4)C(=O)CC3)sc2C)cc1	i	i	i	i	i	nt	nt	nt	nt
C/C(=N\N1CCN(c2ccccc2)CC1)c1ccncc1	i	i	i	i	i	nt	nt	nt	nt
Cc1ccccc1CN1CCN(S(=O)(=O)c2cccs2)CC1	i	-4.6*	i	i	i	i	i	i	i
COc1ccccc1Cn1c(=O)oc2ccc(C)cc21	i	i	i	i	i	nt	nt	nt	nt
CCC1CCCCN1C(=O)CCc1nnc(Cc2cc(OC)ccc2OC)o1 (centres undefined)	i	i	i	i	i	nt	nt	nt	nt
NCCCC[C@@H](C(=O)N1CCNCC1)n1cc(CN)nn1	nt	-7.1*	nt	i	i	i	i	i	i
O=S(=O)(NCCc1csc(-c2cccnc2)n1)c1ccc(Cl)s1	i	-4.9*	i	i	i	79%*	i	i	i
Cc1cc(C)c(NC(=O)CNC(=O)CSc2nnc(N)s2)c(C)c1	i	i	i	i	i	nt	nt	nt	nt
CC(=O)NCCC(=O)Nc1sc2c(c1-c1nc3ccccc3[nH]1)CCCC2	i	i	i	i	i	nt	nt	nt	nt
O=C(CC(NC(=O)c1ccccc1Cl)c1ccccc1)NC1=NCCS1 (centres undefined)	i	-6.6*	i	i	i	i	i	i	i
Cc1c(CC(=O)O)c(=O)oc2cc3c(cc12)CCC(C)(C)O3	i	i	i	i	i	nt	nt	nt	nt
CCOC(=O)C1CCN(C(=O)Cn2c(=O)oc3cc(S(=O)(=O)N4CCCC4)ccc32)CC1	i	-5.1*	i	i	i	i	i	i	i
O=C(CCC(=O)N(Cc1ccco1)C(C(=O)NC1CCCC1)c1ccncc1)Nc1cccnc1 (centres undefined)	i	i	i	i	i	nt	nt	nt	nt
CCN1C(=O)[C@H]2[C@@H](c3ccc(C)cc3)N3C(=O)N(c4cccc(Cl)c4)C(=O)[C@@]3(Cc3ccccc3)[C@H]2C1=O	i	-5.2*	i	i	i	i	i	i	i
CCCN(CCC)CCCNC(=O)C1CCC(CNS(=O)(=O)c2cccc3nsnc23)CC1 (centres undefined)	i	i	i	i	i	nt	nt	nt	nt
CC(C)(CO)NC(=O)C(Cc1ccccc1)N1C(=O)c2ccccc2C1=O (centres undefined)	i	i	i	i	i	nt	nt	nt	nt
Cn1c(CC(=O)c2ccc(Br)cc2)[n+](C)c2ccccc21	i	i	i	i	i	nt	nt	nt	nt
O=C(/C=C/c1ccco1)Nc1ccc2c(c1)OCO2	i	i	i	i	i	nt	nt	nt	nt
Cc1ccc(-c2cc(C(=O)Nc3ccc(S(=O)(=O)Nc4ncccn4)cc3)c3ccccc3n2)cc1	i	-5.7*	i	i	i	i	i	i	i
c1ccc2[nH]c(CN3CCN(c4ncnc5c4oc4ccccc45)CC3)nc2c1	nt	-6.4*	nt	i	i	i	i	i	i
SMILES	RGS4 inh	MrgX1 antagonist	RGS4 act	MrgX1 PAM	MrgX1 agonist	MrgX1 antag conf	HEK293 Ca flux	HEK293 Ca counter	HEK293 Ca cntr2
COC(=O)C1CC(c2c(OC)cc(OC)cc2OC)=NO1 (centres undefined)	i	i	i	i	i	nt	nt	nt	nt
Cc1cccc(CN2C(=O)/C(=C\c3ccc(C(=O)NCCCN4CCN(C)CC4)cc3)Oc3ccccc32)c1	i	i	i	i	i	nt	nt	nt	nt
Cc1ccccc1NS(=O)(=O)c1ccc(C(=O)NCC2CCCO2)cc1 (centres undefined)	i	i	i	i	i	nt	nt	nt	nt
CCOC(=O)CC1C(=O)NCCN1Cc1cccc(C(F)(F)F)c1 (centres undefined)	i	-4.7*	i	i	i	i	i	i	i
COCCn1c(SCC(=O)N2CC(=O)Nc3ccccc32)nnc1-c1ccoc1C	i	-11*	i	i	i	i	i	i	i
COC(=O)CCc1c(C)c(C(=O)c2ccc(F)cc2)c2ccccn12	i	-5.7*	i	i	i	i	i	i	i
Cc1ccccc1OCC(=O)NCCCNC(=O)c1ccccn1	i	i	i	i	i	nt	nt	nt	nt
COc1ccc(N2CCN(C(=O)Cn3nnc(-c4cccs4)n3)CC2)cc1	i	-5.2*	i	i	i	i	i	i	i
Cc1ccc(S(=O)(=O)n2c(C)nc3ccccc32)cc1	i	i	i	i	i	nt	nt	nt	nt
O=C(c1nc2nc(-c3ccc(Cl)cc3)cc(C(F)(F)F)n2n1)N1CCOCC1	i	i	i	i	i	nt	nt	nt	nt
CCS(=O)(=O)N1CCC(C(=O)NCc2ccc(OC)cc2)CC1	i	-6.3*	i	i	i	i	i	i	i
Cc1ccc(S(=O)(=O)/N=c2\scc(C)n2C)cc1	i	-5.5*	i	i	i	i	i	i	i
O=C(NCCCCNC(=O)c1cccnc1Cl)c1cccnc1Cl	i	-4.8*	i	i	i	i	i	i	i
CCOC(=O)c1ccc(-n2[nH]c(-c3ccccc3)cc2=O)cc1	i	-5.8*	i	i	i	71%*	i	i	i

Screening results as filed in PubChem.
